Activity calls are given as the source filed them. The rule behind the calls is not given here.
Legend:
RAW264.7 = assay: Inhibition of NO production in INFgamma-stimulated mouse RAW264.7 cells measured after 24 hrs by Griess reaction method; assay type: functional, cell-based; conditions: RAW264.7, 24 h
In short: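 RAW 264.7 mouse macrophages were seeded at 30,000 cells/well in triplicate. The next day they were pre-treated for 2 h with DMSO or compound (0–200 nM), then stimulated with IFN-γ for 24 h. Medium NO was measured by Griess reagent and viability by WST-1. IC₅₀ came from suppression of IFN-γ-induced NO normalized to viability.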

[1] = target: NAD(P)H dehydrogenase [quinone] 1 (Mus musculus) (UniProt Q64669); assay: Induction of NQO1 activity in mouse Hepa-1c1c7 cells assessed as concentration require to double the specific enzyme activity after 48 hrs; assay type: cell-based
In short: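 Hepa1c1c7 murine hepatoma cells were seeded at 10,000 cells/well and grown 24 h, then exposed to serial dilutions for 48 h. NQO1 specific enzyme activity was measured, and potency was taken as the concentration that doubles it (CD). Each concentration used eight replicate wells; SD was 5–10%.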

[2] = target: T1, Heme oxygenase 1 (Mus musculus) (UniProt P14901); assay: Induction of HO1 activity in mouse RAW264.7 cells at 30 to 100 nM after 16 hrs; assay type: cell-based
T1 sequence (whole entry): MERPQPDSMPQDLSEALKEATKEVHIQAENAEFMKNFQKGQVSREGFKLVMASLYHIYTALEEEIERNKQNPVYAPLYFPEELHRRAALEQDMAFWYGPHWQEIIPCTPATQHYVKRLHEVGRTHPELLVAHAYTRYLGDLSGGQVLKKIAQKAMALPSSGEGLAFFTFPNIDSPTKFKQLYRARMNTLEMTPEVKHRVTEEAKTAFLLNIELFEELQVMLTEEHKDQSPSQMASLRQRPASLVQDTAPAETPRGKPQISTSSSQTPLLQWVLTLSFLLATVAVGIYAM
In short: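 RAW 264.7 mouse macrophages were plated at 100,000 cells/well and treated the next day with DMSO or compound for 16 h (overnight). Cells were harvested in tricine sample buffer with b-ME. Lysates were run on SDS–PAGE and immunoblotted for HO-1, with GAPDH as the reference protein.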

[3] = Stability of the compound at 4 degC; assay type: physicochemical

Sequence of NAD(P)H dehydrogenase [quinone] 1 (Mus musculus) (Q64669 whole entry): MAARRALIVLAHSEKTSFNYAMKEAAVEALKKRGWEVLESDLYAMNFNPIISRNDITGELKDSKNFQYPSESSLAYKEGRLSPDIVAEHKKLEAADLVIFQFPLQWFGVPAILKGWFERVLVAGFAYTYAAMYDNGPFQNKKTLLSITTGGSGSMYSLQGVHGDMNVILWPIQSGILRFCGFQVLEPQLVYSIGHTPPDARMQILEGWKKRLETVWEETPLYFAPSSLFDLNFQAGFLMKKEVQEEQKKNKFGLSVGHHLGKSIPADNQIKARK

## C#Cc1nccn1C(=O)[C@]12CCC(C)(C)C[C@H]1[C@H]1C(=O)C=C3[C@@]4(C)C=C(C#N)C(=O)C(C)(C)[C@@H]4CC[C@@]3(C)[C@]1(C)CC2
RAW264.7
  IC50: 2.3 nM
[1]
  CD: 0.9 nM
[2]
  Activity: Active
[3]
  Stability: 3 yr

## CC1(C)CC[C@]2(C(=O)n3ccnc3C#Cc3ccccc3)CC[C@]3(C)[C@H](C(=O)C=C4[C@@]5(C)C=C(C#N)C(=O)C(C)(C)[C@@H]5CC[C@]43C)[C@@H]2C1
RAW264.7
  IC50: 4 nM
[1]
  CD: 1.2 nM
[2]
  Activity: Active
[3]
  Stability: 3 yr

## CC1(C)CC[C@]2(C(=O)n3ccnc3)CC[C@]3(C)[C@H](C(=O)C=C4[C@@]5(C)C=C(C#N)C(=O)C(C)(C)[C@@H]5CC[C@]43C)[C@@H]2C1
RAW264.7
  IC50: 0.6 nM
[1]
  CD: 0.2 nM
[3]
  Stability: 1 yr

## C#Cc1cn(C(=O)[C@]23CCC(C)(C)C[C@H]2[C@H]2C(=O)C=C4[C@@]5(C)C=C(C#N)C(=O)C(C)(C)[C@@H]5CC[C@@]4(C)[C@]2(C)CC3)cn1
RAW264.7
  IC50: 1.4 nM
[1]
  CD: 0.4 nM
[2]
  Activity: Active
[3]
  Stability: 3 yr

## CC1(C)CC[C@]2(C(=O)n3cnc(C#Cc4ccccc4)c3)CC[C@]3(C)[C@H](C(=O)C=C4[C@@]5(C)C=C(C#N)C(=O)C(C)(C)[C@@H]5CC[C@]43C)[C@@H]2C1
RAW264.7
  IC50: 7.8 nM

## CC1(C)CC[C@]2(C(=O)O)CC[C@]3(C)[C@H](C(=O)C=C4[C@@]5(C)C=C(C#N)C(=O)C(C)(C)[C@@H]5CC[C@]43C)[C@@H]2C1 [BARDOXOLONE]
RAW264.7
  IC50: 11 nM
[1]
  CD: 3 nM

## CC#Cc1nc(C)cn1C(=O)[C@]12CCC(C)(C)C[C@H]1[C@H]1C(=O)C=C3[C@@]4(C)C=C(C#N)C(=O)C(C)(C)[C@@H]4CC[C@@]3(C)[C@]1(C)CC2
RAW264.7
  IC50: 2 nM
[1]
  CD: 0.4 nM
[2]
  Activity: Active
[3]
  Stability: 3 yr

— ChEMBL document CHEMBL1759875, “Synthesis and biological evaluation of 1-[2-cyano-3,12-dioxooleana-1,9(11)-dien-28-oyl]-4-ethynylimidazole. A novel and highly potent anti-inflammatory and cytoprotective agent” (Bioorg Med Chem Lett, 2011)
